hERG rescue – compounds protecting human hERG from proarrhythmic drug block | Q12809 | CHO-hERG, FluxOR thallium flux, dofetilide IC70 present | activation (rescue from dofetilide block), less the hit threshold, % at 10 µM | 0.51% of 310,000 active | AID 1511;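 active = activation above the mean of controls blocked by dofetilide plus 5 SD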;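 also: thallium influx through hERG after potassium depolarization seen as dye fluorescence rise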
KCNQ1 pot – potentiators or activators of human KCNQ1 potassium channel; P51787; CHO-K1 KCNQ1, thallium flux FluxOR fluorescence; active compounds read high; B-score at 10 µM; 0.35% of 310,000 active; AID 2648;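 active = fluorescence ratio B-score, a plate-corrected score, at least three library SD, with initial intensity B-score within 5 SD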
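Material: CHO-K1 cells stably expressing KCNQ1. Medium: assay buffer for compound exposure, DMSO matched across wells. Reagent: K+/Tl+ depolarizing stimulus. Compound dosing: single-concentration screen. Times: 37 °C overnight plating, 90-min dark dye load, 20-min compound pretreatment. Technique: FluxOR Tl+ flux fluorescence.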
KCNK3 inh – human KCNK3 channel inhibition, primary screen; 0.84% of 340,000 active; CHO-KCNK3 thallium flux, FluxOR fluorescence; active compounds read low; B-score at 10 µM; O14649;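 active = B-score under library mean minus 4 SD, starting fluorescence ratio at most library mean plus 5 SD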;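 also: more negative B-score means stronger inhibition of thallium flux through KCNK3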
KCNQ1 inh – human KCNQ1 channel inhibition | B-score at 10 µM | 1.3% of 310,000 active | P51787 | CHO-K1 KCNQ1, FluxOR thallium flux fluorescence; active compounds read high;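 active = compounds whose thallium flux B-score, printed positive for inhibition, exceeds three library SD while starting fluorescence stays within three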;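 also: channel opened by potassium depolarization with thallium stimulus after 20 min compound exposure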
Kir21 inh – blocks the mouse Kir2.1 inward-rectifier potassium channel | 0.85% of 310,000 active | P35561 | B-score at 10 µM | HEK293-Kir2.1, FluxOR thallium flux fluorescence; active compounds read low | AID 1672;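 active = fluorescence ratio B-score at or below minus 3 SD of library scores, with starting-brightness B-score within 2 SD, cut at about -4.2 in these data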;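 also: channel flux triggered by added potassium and thallium sulfate stimulus; B-score of peak minus minimum fluorescence over baseline after thallium stimulus; more negative B-score means stronger Kir2.1 block with less thallium influx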
KCNK9 inh – inhibitors of human KCNK9 two-pore domain potassium channel. Q9NPC2. HEK293 KCNK9, FluxOR thallium flux fluorescence; active compounds read low. B-score at 10 µM. 1.2% of 310,000 active. AID 488922;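 active = ratio B-score over 3 SD below the library mean, with starting fluorescence within 5 SD of its mean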;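 also: negative B-score means less thallium flux so channel inhibition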
Target sequence (Q9NPC2 whole entry, looked up, the tested form may be a part): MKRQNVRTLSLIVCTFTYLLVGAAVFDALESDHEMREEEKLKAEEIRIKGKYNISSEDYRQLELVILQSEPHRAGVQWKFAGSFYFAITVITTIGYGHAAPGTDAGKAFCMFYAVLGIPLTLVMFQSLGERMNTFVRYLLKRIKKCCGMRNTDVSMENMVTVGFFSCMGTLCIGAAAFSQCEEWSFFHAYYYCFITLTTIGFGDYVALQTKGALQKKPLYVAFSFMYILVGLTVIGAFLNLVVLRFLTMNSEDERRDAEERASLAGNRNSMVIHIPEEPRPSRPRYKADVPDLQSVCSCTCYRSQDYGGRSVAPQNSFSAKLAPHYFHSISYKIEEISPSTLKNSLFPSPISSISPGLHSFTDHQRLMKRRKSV
* hit, by the source's call; i = inactive; · = not tested or not shown. The list is not random: actives were taken first. Their share in the collection is about 3.7%.

SMILES | hERG rescue | KCNQ1 pot | KCNK3 inh | KCNQ1 inh | Kir21 inh | KCNK9 inh
CCc1c(C)sc2nc(C(C)C)nc(SCC(=O)N3CCc4ccccc4C3)c12 | -7 | i | · | 9* | 0.01 | i
COc1ccc(C(=O)OCC(=O)c2ccc[nH]2)cc1 | · | · | i | · | · | ·
O=C(N/N=C/c1cn(-c2ccccc2)nc1-c1cc2ccccc2o1)c1cccnc1 | -13 | i | i | 6* | -1.4 | i
COc1ccc2cc(C(C)=O)c(=O)oc2c1 | -3 | i | i | i | 0.65 | i
Cc1nn(-c2ccc(Cl)cc2)c2sc(C(=O)c3c(N)n(C)c(=O)n(C)c3=O)cc12 | 24* | i | i | i | 1.7 | i
CC1=C(C(=O)N(C)C)C(c2ccc(N3CCOCC3)cc2)NC(=O)N1 (centres undefined) | -6 | i | i | i | 0 | i
O=C(c1ccco1)N1CCN(S(=O)(=O)c2ccc(C3CCCCC3)cc2)CC1 | 8.2* | i | i | i | 0.22 | i
CCc1nccn1S(=O)(=O)c1ccc2ccc(C)cc2c1 | 27* | 28* | i | i | -1.2 | i
CCc1ccc(OCc2nnc(-c3ccccc3Br)o2)cc1 | · | · | -9.3* | · | · | ·
COC(=O)c1sc2ccccc2c1NC(=O)c1ccc(S(=O)(=O)N2CC(C)CC(C)C2)cc1 (centres undefined) | -7 | i | i | i | 0.1 | i
CCCc1noc2c1/C(=N\O)CC(CC(C)SCC)C2 (centres undefined) | -4 | i | i | i | -0.92 | -7*
CCOC(=O)NC(=S)Nc1ccc(C(C)(C)C)cc1Br | 11* | 22* | i | i | -0.77 | i
O=C(COC(=O)C12CC3CC(CC(C3)C1)C2)Nc1ccc([N+](=O)[O-])cc1Cl | -7 | i | i | i | 3.3 | i
c1ccc(CSc2nnc(-c3cccs3)n2Cc2ccco2)cc1 | -28 | i | i | i | -7.7* | i
CC(Oc1ccc(Br)cc1)C(=O)Nc1ccc(S(=O)(=O)N(C)C2CCN(C)CC2)cc1 (centres undefined) | -16 | 10* | i | i | -1 | i
COc1cccc(OCCNc2cc(N3CCCCC3)ccc2[N+](=O)[O-])c1 | -13 | i | i | i | 0.23 | -7.9*
c1ccc(C2(CNc3ccccn3)CCCC2)cc1 | -10 | i | i | i | -4.4* | i
COc1ccc(N=Cc2sc(O)c3ccccc23)cc1 | -8 | i | i | i | -1.1 | i
CCC(C(=O)c1ccc(O)cc1)c1ccccc1 (centres undefined) | -5 | i | i | i | -5* | i
O=C(NC(=S)N1CCc2ccccc21)c1ccccc1Cl | 31* | 24* | i | i | -0.57 | i
CC(C)(C)c1ccc(OCc2nc(-c3ccccn3)no2)c(Br)c1 | -8 | i | i | i | -0.41 | -6.8*
CC1Cc2ccccc2N1C(=O)COC(=O)c1ccc(N(C)C)cc1 (centres undefined) | · | · | i | · | · | ·
C/C(=N\NC(=S)NCc1ccccc1)c1ccc(C#N)cc1 | -14 | i | i | i | 1.3 | i
Oc1ccccc1C(=S)N1CCN(C(=S)c2ccccc2O)CC1 | -1 | i | i | i | -0.9 | i
COc1ccccc1C(=O)NNC(=O)C(=O)Nc1ccc(C)c(Cl)c1 | 61* | 94* | i | i | 0.34 | i
SMILES | hERG rescue | KCNQ1 pot | KCNK3 inh | KCNQ1 inh | Kir21 inh | KCNK9 inh
Cc1cccc(-n2ccc(=O)c(C(=O)Nc3ccc(S(=O)(=O)Nc4onc(C)c4C)cc3)n2)c1 | -13 | i | i | i | 0 | i
NNC(=O)c1cc2c(N3CCC(Cc4ccccc4)CC3)ncnc2s1 | -22 | i | i | 6* | 0.99 | i
COc1ccc(Br)cc1/C=C/C(=O)OCC(=O)NCCc1ccc(S(N)(=O)=O)cc1 | · | · | i | · | · | ·
Cc1cc(C)cc(C(=O)NCC(=O)OCC(=O)Nc2cccnc2Cl)c1 | -4 | i | i | i | 0.9 | i
N/C(=N\OC(=O)c1ccc([N+](=O)[O-])cc1)c1cccnc1 | -6 | i | i | i | -0.85 | i
CCOC(=O)C(Oc1ccc2c(-c3ccccc3)cc(=O)oc2c1C)c1ccccc1 (centres undefined) | -14 | i | i | i | -0.38 | i
CN(C)C(CNC(=O)c1ccc(-c2ccccc2)cc1)c1ccccc1 (centres undefined) | -11 | i | i | 6* | -3.1 | i
Cc1ccc2c(c1)N(C(=O)CCC(=O)N1CCN(c3ccccn3)CC1)CC(C)O2 (centres undefined) | -11 | i | i | i | -0.05 | i
O=C(NNS(=O)(=O)c1ccccc1)C1CCCCC1 | -8 | i | i | i | -0.78 | i
CCN1C(=O)/C(=C\c2ccco2)C(C(=O)OC)=C1C | -9 | i | i | i | -0.32 | i
COC(=O)c1sc(NC(=O)c2oc3ccccc3c2C)nc1C | -2 | i | i | i | 0.32 | i
NS(=O)(=O)c1ccc(NCc2ccccc2OCc2ccccc2F)cc1 | -7 | i | i | i | -0.31 | i
CCOC(=O)c1c(C)[nH]c(C(=O)COC(=O)C2CC2)c1C | · | · | i | · | · | ·
CCC(C(=O)N(C(C)C)C(C)C)c1ccccc1 (centres undefined) | · | · | i | · | · | ·
Cn1nnnc1SCc1ccc(C(=O)Nc2nccs2)cc1 | -16 | i | i | i | 0.04 | i
O=C(CCC(=O)Nc1ccc(Cl)cc1)N/N=C/c1ccc2c(c1)OCO2 | -5 | i | i | 6* | -0.21 | i
O=C(O)/C=C/c1cnc2ccccc2c1 | -7 | i | i | i | 0.02 | i
CCn1c(=O)cc(C(F)(F)F)[nH]c1=S | -2 | i | i | i | 2 | i
O=C(COC(=O)c1ccc[nH]c1=O)Nc1cc(S(=O)(=O)N2CCCCCC2)ccc1Cl | · | · | i | · | · | ·
COc1ccc(NC(=O)c2ccc3c(SCC(=O)O)c4c(nc3c2)CCCC4)cc1Cl | 7.8* | i | · | i | -1.2 | i
O=C(N/N=C/c1c(O)ccc2ccccc12)Nc1ccccc1 | -9 | i | i | 6* | 0.71 | i

Source: PubChem
